Experimental data published in ChEMBL document CHEMBL1671645, “Pharmacokinetics and absorption of posaconazole oral suspension under various gastric conditions in healthy volunteers” (Antimicrob Agents Chemother, 2009).

Assays:
Homo sapiens [1] = experiment: Toxicity in healthy human assessed as adverse events at 200 mg QID, po administered as suspension for 7 days; format: organism-based; conditions: in vivo, 168 h
Method in brief: (§1)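 Healthy volunteers monitored for adverse events, vital signs, clinical laboratory values and 12-lead ECG. Adverse events tabulated by body system or organ class and severity and summarized by treatment across the crossover regimens.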

Homo sapiens [2] = experiment: AUC in healthy human at 400 mg BID, po administered as suspension for 7 days coadministered with nutritional supplement; format: ADME, organism-based, Plasma; conditions: in vivo, 168 h
Method in brief: (§2)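 Twelve healthy subjects took oral suspension for 7 days as 400 mg BID or 200 mg QID, either fasting or with a Boost-type nutritional supplement, in a crossover with 14–21 day washouts. Nonfat snacks of 800 cal/day or less were allowed. Plasma was sampled 0–168 h after the day-7 morning dose only and analysed by LC-MS/MS. AUC is AUC_τ, normalized to dose.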

Homo sapiens [3] = experiment: AUC in fasted healthy human at 400 mg BID, po administered as suspension for 7 days; format: ADME, organism-based, Plasma; conditions: in vivo, 168 h; method in brief: as §2
Homo sapiens [4] = experiment: Toxicity in healthy human assessed as nausea at 400 mg administered as single dose suspension coadministered with nutritional supplement and 10 mg metoclopramide; format: organism-based; conditions: in vivo
Method in brief: (§3)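 Three-way randomized crossover in 13 healthy volunteers with a 7- to 10-day washout. Each period was one 400-mg oral posaconazole suspension dose with a nutritional supplement. Metoclopramide 10 mg was given orally three times daily on the day before and the day of dosing; loperamide was a single 4 mg. Safety was assessed from adverse events, tabulated by body system and severity per treatment.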

[5] = Tmax in healthy human at 400 mg BID, po administered as suspension for 7 days coadministered with nutritional supplement; format: ADME, organism-based; conditions: in vivo
Method in brief: (§4)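 Healthy volunteers given oral suspension (40 mg/ml) for 7 days, fasted or with nutritional supplement (Boost); four-way crossover, 14–21-day washout, nonfat snacks ≤800 cal/day allowed. On day 7 only the morning dose was given; plasma sampled predose to 168 h after it. LC-MS/MS (LLOQ 5.00 ng/ml). t1/2 = ln(2)/K from log-linear terminal slope; Tmax as median.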

Homo sapiens [6] = experiment: Toxicity in healthy human assessed as headache at 400 mg BID, po administered as suspension for 7 days coadministered with nutritional supplement; format: organism-based; conditions: in vivo, 168 h
Method in brief: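 Healthy volunteers (n = 12) took oral posaconazole suspension (40 mg/ml) for 7 days in a four-way randomized crossover with a 14- to 21-day washout. Subjects stayed fasted throughout, with nonfat snacks up to 800 cal/day allowed. Where given, Boost was taken with each dose. Safety covered adverse events, vital signs, clinical labs and 12-lead ECG, with AEs tabulated by body system and severity per treatment.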

[7] = Tmax in fasted healthy human at 200 mg QID, po administered as suspension for 7 days; format: ADME, organism-based; conditions: in vivo; method in brief: as §4
[8] = Tmax in fasted healthy human at 400 mg administered as single dose suspension; format: ADME, organism-based; conditions: in vivo
Method in brief: (§5)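 Single oral suspension dose in fasting healthy volunteers, alone, with 12 oz ginger ale, after esomeprazole 40 mg once each morning days −2 to 1, or both; four-way crossover, 7–10-day washout. EDTA plasma 0–168 h. LC-MS/MS (LLOQ 5.00 ng/ml). t1/2 = ln(2)/K from terminal log-linear regression; Tmax median.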

Homo sapiens [9] = experiment: Toxicity in healthy human assessed as adverse events at 200 mg QID, po administered as suspension for 7 days coadministered with nutritional supplement; format: organism-based; conditions: in vivo, 168 h; method in brief: as §1
[10] = Apparent total body clearance in fasted healthy human at 400 mg administered as single dose suspension after consumption of high fat meal; format: ADME, organism-based; conditions: in vivo
Method in brief: (§6)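 In a crossover of 12 healthy subjects, each took a single 400 mg oral suspension dose 5 min before, midway through (about 10 min into a 20-min meal), or 20 min after a high-fat meal of about 50 g fat. Plasma was drawn 0–168 h and measured by LC-MS/MS. Parameters are noncompartmental, with AUC to the last measurable time.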

[11] = AUC in fasted healthy human at 400 mg administered as single dose suspension; format: ADME, organism-based; conditions: plasma
[12] = Apparent total body clearance in fasted healthy human at 400 mg administered as single dose suspension coadministered with acidic carbonated beverage; format: ADME, organism-based; conditions: in vivo
Method in brief: (§7)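 This was a four-way crossover in 12 healthy subjects with 7–10 day washouts. Each took one fasting 400 mg oral suspension dose, with 12 oz ginger ale and/or esomeprazole 40 mg once each morning on days −2 to 1, with dosing on day 1. Plasma was sampled 0–168 h and measured by LC-MS/MS (LLOQ 5.00 ng/ml). Analysis was noncompartmental, with CL/F = dose/AUC_I and V/F = (CL/F)/K.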

[13] = Apparent total body clearance in fasted healthy human at 400 mg administered as single dose suspension coadministered with acidic carbonated beverage and proton pump inhibitor; format: ADME, organism-based; conditions: in vivo; method in brief: as §7
[14] = Apparent volume of distribution in healthy human at 400 mg administered as single dose suspension coadministered with nutritional supplement; format: ADME, organism-based; conditions: in vivo
Method in brief: (§8)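 A three-way crossover in 13 healthy subjects gave one 400 mg oral suspension dose with a nutritional supplement, either alone, with metoclopramide 10 mg orally three times daily on the day before and the day of dosing, or with a single 4 mg dose of loperamide. Plasma was taken 0–168 h for LC-MS/MS. Analysis was noncompartmental.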

Homo sapiens [15] = experiment: Toxicity in healthy human assessed as fatigue at 400 mg administered as single dose suspension coadministered with nutritional supplement and 10 mg metoclopramide; format: organism-based; conditions: in vivo; method in brief: as §3
Homo sapiens [16] = experiment: AUC in fasted healthy human at 200 mg QID, po administered as suspension for 7 days; format: ADME, organism-based, Plasma; conditions: in vivo, 168 h; method in brief: as §2
[17] = Half life in fasted healthy human at 400 mg administered as single dose suspension 5 mins before consumption of high fat meal; format: ADME, organism-based; conditions: in vivo
Method in brief: (§9)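 Single oral suspension dose in healthy volunteers while fasting, 5 min before, midway through (about 10 min into a 20-min meal), or 20 min after a high-fat meal (approx 50 g fat); four-way crossover, 7–10-day washout. Plasma 0–168 h by LC-MS/MS (LLOQ 5.00 ng/ml). t1/2 = ln(2)/K; Tmax median.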

[18] = AUC in fasted healthy human at 400 mg administered as single dose suspension 5 mins before consumption of high fat meal; format: ADME, organism-based; conditions: plasma; method in brief: as §6
[19] = Half life in fasted healthy human at 400 mg administered as single dose suspension coadministered with acidic carbonated beverage; format: ADME, organism-based; conditions: in vivo; method in brief: as §5
[20] = Apparent volume of distribution in fasted healthy human at 400 mg administered as single dose suspension coadministered with acidic carbonated beverage; format: ADME, organism-based; conditions: in vivo, read-out: Vc/F; method in brief: as §7
Homo sapiens [21] = experiment: Toxicity in healthy human assessed as dizziness at 200 mg QID, po administered as suspension for 7 days; format: organism-based; conditions: in vivo, 168 h; method in brief: as §1
Homo sapiens [22] = experiment: Toxicity in healthy human assessed as adverse events at 400 mg BID, po administered as suspension for 7 days coadministered with nutritional supplement; format: organism-based; conditions: in vivo, 168 h; method in brief: as §1
[23] = Tmax in fasted healthy human at 400 mg administered as single dose suspension coadministered with acidic carbonated beverage and proton pump inhibitor; format: ADME, organism-based; conditions: in vivo; method in brief: as §5
[24] = Half life in healthy human at 200 mg QID, po administered as suspension for 7 days coadministered with nutritional supplement; format: ADME, organism-based; conditions: in vivo; method in brief: as §4
[25] = AUC in fasted healthy human at 400 mg administered as single dose suspension after consumption of high fat meal; format: ADME, organism-based; conditions: plasma; method in brief: as §6
[26] = Half life in fasted healthy human at 400 mg administered as single dose suspension; format: ADME, organism-based; conditions: in vivo; method in brief: as §5
[27] = Apparent total body clearance in healthy human at 400 mg administered as single dose suspension coadministered with nutritional supplement; format: ADME, organism-based; conditions: in vivo; method in brief: as §8
[28] = Tmax in fasted healthy human at 400 mg administered as single dose suspension after consumption of high fat meal; format: ADME, organism-based; conditions: in vivo; method in brief: as §9

CC[C@@H]([C@H](C)O)n1ncn(-c2ccc(N3CCN(c4ccc(OC[C@@H]5CO[C@@](Cn6cncn6)(c6ccc(F)cc6F)C5)cc4)CC3)cc2)c1=O [POSACONAZOLE]
Activity (Homo sapiens [1]): 75% | AUC (Homo sapiens [2]): 80600 ng·h/mL | AUC (Homo sapiens [3]): 52300 ng·h/mL | Activity (Homo sapiens [4]): 23% | Tmax [5]: 6 h | Activity (Homo sapiens [6]): 25% | Tmax [7]: 4 h | Tmax [8]: 5 h | Activity (Homo sapiens [9]): 75% | CL/F [10]: 395 mL/min | AUC [11]: 5600 ng·h/mL | CL/F [12]: 870 mL/min | CL/F [13]: 1620 mL/min | Vd/F [14]: 1660 L | Activity (Homo sapiens [15]): 15% | AUC (Homo sapiens [16]): 132000 ng·h/mL | half-life [17]: 23.9 h | AUC at 5 min [18]: 10000 ng·h/mL | half-life [19]: 25.2 h | Vd/F [20]: 1840 L | Activity (Homo sapiens [21]): 33% | Activity (Homo sapiens [22]): 75% | Tmax [23]: 6 h | half-life [24]: 27.8 h | AUC [25]: 21000 ng·h/mL | half-life [26]: 24.5 h | CL/F [27]: 823 mL/min | Tmax [28]: 6 h
